Results taken from ChEMBL document CHEMBL1154693, “Discovery of trans-4-[1-[[2,5-Dichloro-4-(1-methyl-3-indolylcarboxamido)phenyl]acetyl]-(4S)-methoxy-(2S)-pyrrolidinylmethoxy]cyclohexanecarboxylic acid: an orally active, selective very late antigen-4 antagonist” (J Med Chem, 2009).
Values belong to the molecule of their own block, whether it stands above or below them.

Assays:
[1] = molecular target: T1, Integrin alpha-4/beta-1 (Homo sapiens, UniProt P05556+P13612); assay: Inhibition of europium labeled human VCAM1/Fc chimera binding to human VLA-4 alpha-4-beta-1 expressed in Chinese hamster 4B4 cells in presence of 3% HSA by fluorimetric assay; format: cell-based
T1 sequence (P05556 whole entry): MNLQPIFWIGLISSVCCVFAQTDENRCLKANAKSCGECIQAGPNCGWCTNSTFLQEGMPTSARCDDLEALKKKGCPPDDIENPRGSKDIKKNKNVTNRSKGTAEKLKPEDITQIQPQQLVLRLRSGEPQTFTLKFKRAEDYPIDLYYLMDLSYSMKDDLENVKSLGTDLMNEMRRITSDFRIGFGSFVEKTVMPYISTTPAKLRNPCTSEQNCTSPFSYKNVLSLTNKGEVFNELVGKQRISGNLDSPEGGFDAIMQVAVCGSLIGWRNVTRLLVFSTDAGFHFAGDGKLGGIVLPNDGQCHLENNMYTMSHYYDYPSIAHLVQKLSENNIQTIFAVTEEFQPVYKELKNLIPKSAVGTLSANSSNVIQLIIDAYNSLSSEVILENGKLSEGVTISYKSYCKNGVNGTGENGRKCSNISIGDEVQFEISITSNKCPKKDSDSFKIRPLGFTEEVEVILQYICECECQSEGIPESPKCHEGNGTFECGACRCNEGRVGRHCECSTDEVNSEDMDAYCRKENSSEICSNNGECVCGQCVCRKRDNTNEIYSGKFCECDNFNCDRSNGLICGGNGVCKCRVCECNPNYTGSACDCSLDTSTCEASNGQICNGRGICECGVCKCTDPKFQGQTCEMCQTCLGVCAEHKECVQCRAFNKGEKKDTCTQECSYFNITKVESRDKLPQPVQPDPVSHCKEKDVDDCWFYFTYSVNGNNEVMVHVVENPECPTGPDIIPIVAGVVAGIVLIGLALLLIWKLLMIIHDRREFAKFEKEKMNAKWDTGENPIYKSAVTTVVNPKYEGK
T1 sequence (P13612 whole entry): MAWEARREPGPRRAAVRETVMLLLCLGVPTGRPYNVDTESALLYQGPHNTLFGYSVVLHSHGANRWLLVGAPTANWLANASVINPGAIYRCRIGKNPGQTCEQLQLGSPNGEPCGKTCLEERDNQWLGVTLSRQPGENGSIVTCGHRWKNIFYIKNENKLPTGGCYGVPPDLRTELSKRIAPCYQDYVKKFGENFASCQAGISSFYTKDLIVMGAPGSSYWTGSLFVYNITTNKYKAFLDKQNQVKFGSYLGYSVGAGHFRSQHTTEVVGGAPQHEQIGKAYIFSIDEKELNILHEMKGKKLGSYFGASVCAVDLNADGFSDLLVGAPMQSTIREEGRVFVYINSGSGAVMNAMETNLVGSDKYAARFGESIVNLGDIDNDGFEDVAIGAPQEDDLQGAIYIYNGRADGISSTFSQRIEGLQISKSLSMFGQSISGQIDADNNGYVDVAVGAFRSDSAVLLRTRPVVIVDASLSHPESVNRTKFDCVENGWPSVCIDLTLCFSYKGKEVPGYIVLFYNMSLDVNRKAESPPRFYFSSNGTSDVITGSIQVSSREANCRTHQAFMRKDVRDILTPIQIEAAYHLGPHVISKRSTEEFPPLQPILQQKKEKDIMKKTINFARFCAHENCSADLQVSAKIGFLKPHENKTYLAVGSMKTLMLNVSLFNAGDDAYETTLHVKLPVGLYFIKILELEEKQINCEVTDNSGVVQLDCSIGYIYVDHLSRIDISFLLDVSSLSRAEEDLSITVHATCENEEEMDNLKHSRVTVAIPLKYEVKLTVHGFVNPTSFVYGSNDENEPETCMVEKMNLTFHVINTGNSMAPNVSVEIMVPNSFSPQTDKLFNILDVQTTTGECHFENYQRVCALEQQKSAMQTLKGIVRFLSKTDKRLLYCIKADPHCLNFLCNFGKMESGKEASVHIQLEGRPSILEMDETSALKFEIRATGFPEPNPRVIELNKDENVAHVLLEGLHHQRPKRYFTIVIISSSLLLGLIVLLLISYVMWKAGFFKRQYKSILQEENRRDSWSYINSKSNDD
Outline: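 CHO-K1 4B4 cells transfected with human α4 and β1, plated at 3 × 10⁵ cells/mL and cultured 2 days, washed with HEPES pH 7.5 buffer containing Ca, Mg, Mn. Compound plus Eu-labeled human VCAM-1/Fc (final 1 nM), with or without human serum albumin, 60 min at room temperature; washed, Eu time-resolved fluorescence read; duplicates.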

[2] = Oral bioavailability in Beagle dog at 0.5 mg/kg, po; format: ADME, organism-based, Canis lupus familiaris; details: in vivo
Outline: (§1)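 Male beagle dogs (10-12 kg), fasted 18 h, three per group; cassette dosing 0.5 mg/kg in 0.5% MC with 3 equiv NaOH (po) or saline with 3 equiv NaOH (iv). Blood taken 0.08 (iv) or 0.25 (po) to 24 h, fed after 4 h; plasma assayed by LC/MS/MS, noncompartmental analysis.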

[3] = AUC in Beagle dog at 0.5 mg/kg, iv; format: ADME, organism-based, Canis lupus familiaris; set-up: dose 0.5 mg/kg, route intravenous; details: plasma; outline: as §1
[4] = Volume of distribution at steady state in Beagle dog at 0.5 mg/kg, iv; format: ADME, organism-based, Canis lupus familiaris; set-up: dose 0.5 mg/kg, route intravenous; details: in vivo, read-out: Vdss; outline: as §1
[5] = test system: Mus musculus; assay: Antiinflammatory activity in Ascaris suum antigen-induced BALB/c AnNCrj mouse asthma model assessed as inhibition of eosinophil infiltration in BAL fluid orally administered twice daily 15 mins before and 8, 24 and 32 hrs after antigen challenge measured 48 hrs after antigen challenge; format: functional, organism-based
Outline: (§2)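 Female BALB/c AnNCrj mice given cyclophosphamide 150 mg/kg po (day 0), sensitized ip with Ascaris suum extract plus alum on days 2 and 14, challenged intratracheally day 22. Compound in 0.5% MC/0.03% Tween 80 po 15 min before and 8, 24, 32 h after challenge; BAL at 48 h, eosinophils from total count times Wright-stained differential.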

[6] = Cmax in cynomolgus monkey at 0.5 mg/kg, po; format: ADME, organism-based, Macaca fascicularis; set-up: dose 0.5 mg/kg, route oral; details: in vivo
Outline: (§3)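 Female cynomolgus monkeys (3.5-4 kg), fasted 18 h, three per group. Dose 0.5 mg/kg, oral as suspension in 0.5% MC or iv in saline with 3 equiv NaOH. Blood sampled from 0.08 (iv) or 0.25 (po) up to 24 h, food after 4 h; plasma LC/MS/MS, noncompartmental analysis.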

[7] = Half life in Beagle dog at 0.5 mg/kg, po; format: ADME, organism-based, Canis lupus familiaris; set-up: dose 0.5 mg/kg, route oral; details: in vivo; outline: as §1
[8] = AUC in cynomolgus monkey at 0.5 mg/kg, iv; format: ADME, organism-based, Macaca fascicularis; set-up: dose 0.5 mg/kg, route intravenous; details: plasma; outline: as §3
[9] = molecular target: Integrin alpha-IIb/beta-3 (Homo sapiens) (UniProt P05106+P08514); assay: Inhibition of integrin alpha2bbeta3 receptor dependent platelet aggregation at 16 uM
Outline: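 Platelet-rich plasma prepared from citrated blood of two volunteers. Compound in DMSO preincubated with PRP for 2 min at 37 °C, then aggregation induced with collagen; aggregation rate followed for 10 min.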

[10] = Half life in Sprague-Dawley rat at 1 mg/kg, po; format: ADME, organism-based; set-up: dose 1 mg/kg, route oral; details: in vivo
Outline: (§4)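 Male Sprague-Dawley rats (7 weeks), fasted 18 h, four per group. 1 mg/kg oral in 0.5% MC or iv in saline, each with 3 equiv NaOH. Plasma drawn at 0.08 (iv) or 0.25 (po), 0.5, 1, 2 and 6 h; LC/MS/MS quantitation, noncompartmental parameters.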

[11] = Cmax in Sprague-Dawley rat at 1 mg/kg, po; format: ADME, organism-based; set-up: dose 1 mg/kg, route oral; details: in vivo; outline: as §4
[12] = Drug level in BALB/c mouse serum at 10 mg/kg, po after 15 mins; format: ADME, organism-based; set-up: dose 10 mg/kg, route oral; details: read-out: Drug uptake
Outline: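 Serum (final 0.01-10%) assayed in the VLA-4/VCAM-1 binding assay, and concentration estimated from a calibration curve of compound spiked into untreated mouse serum.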

[13] = Oral bioavailability in Sprague-Dawley rat at 1 mg/kg, po; format: ADME, organism-based; details: in vivo; outline: as §4
[14] = Half life in cynomolgus monkey at 0.5 mg/kg, po; format: ADME, organism-based, Macaca fascicularis; set-up: dose 0.5 mg/kg, route oral; details: in vivo; outline: as §3
[15] = molecular target: T1, Integrin alpha-4/beta-1; assay: Inhibition of europium labeled human VCAM1/Fc chimera binding to human VLA-4 alpha-4-beta-1 expressed in Chinese hamster 4B4 cells by fluorimetric assay; format: cell-based
[16] = Half life in Sprague-Dawley rat at 1 mg/kg, iv; format: ADME, organism-based; set-up: dose 1 mg/kg, route intravenous; details: in vivo; outline: as §4
[17] = test system: Mus musculus; assay: Antiinflammatory activity in Ascaris suum antigen-induced BALB/c AnNCrj mouse asthma model assessed as inhibition of eosinophil infiltration in BAL fluid at 5 mg.kg, po bid administered 15 mins before and 8, 24 and 32 hrs after antigen challenge measured 48 hrs after antigen challenge; format: functional; outline: as §2
[18] = Half life in cynomolgus monkey at 0.5 mg/kg, iv; format: ADME, organism-based, Macaca fascicularis; set-up: dose 0.5 mg/kg, route intravenous; details: in vivo; outline: as §3
[19] = Clearance in cynomolgus monkey at 0.5 mg/kg, iv; format: ADME, organism-based, Macaca fascicularis; set-up: dose 0.5 mg/kg, route intravenous; details: in vivo; outline: as §3
[20] = test system: Mus musculus; assay: Toxicity in BALB/c AnNCrj mouse assessed as induction of hepatic injury at 200 mg/kg, po for 2 days; format: organism-based; set-up: dose 200 mg/kg, route oral; details: in vivo, 48 h
Outline: (§5)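 Mice dosed iv at 50 mg/kg or orally at 25 or 200 (mg/kg)/day for 2 days, then assessed for liver injury.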

[21] = AUC in Sprague-Dawley rat at 1 mg/kg, po; format: ADME, organism-based; set-up: dose 1 mg/kg, route oral; details: plasma; outline: as §4
[22] = Volume of distribution at steady state in Sprague-Dawley rat at 1 mg/kg, iv; format: ADME, organism-based; set-up: dose 1 mg/kg, route intravenous; details: in vivo, read-out: Vdss; outline: as §4
[23] = AUC in cynomolgus monkey at 0.5 mg/kg, po; format: ADME, organism-based, Macaca fascicularis; set-up: dose 0.5 mg/kg, route oral; details: plasma; outline: as §3
[24] = Clearance in Beagle dog at 0.5 mg/kg, iv; format: ADME, organism-based, Canis lupus familiaris; set-up: dose 0.5 mg/kg, route intravenous; details: in vivo; outline: as §1
[25] = test system: Mus musculus; assay: Toxicity in BALB/c AnNCrj mouse assessed as induction of hepatic injury at 50 mg/kg, iv for 2 days; format: organism-based; set-up: dose 50 mg/kg, route intravenous; details: in vivo, 48 h; outline: as §5
[26] = AUC in Beagle dog at 0.5 mg/kg, po; format: ADME, organism-based, Canis lupus familiaris; set-up: dose 0.5 mg/kg, route oral; details: plasma; outline: as §1
[27] = Half life in Beagle dog at 0.5 mg/kg, iv; format: ADME, organism-based, Canis lupus familiaris; set-up: dose 0.5 mg/kg, route intravenous; details: in vivo; outline: as §1
[28] = Oral bioavailability in cynomolgus monkey at 0.5 mg/kg, po; format: ADME, organism-based, Macaca fascicularis; details: in vivo; outline: as §3
[29] = molecular target: Intercellular adhesion molecule (ICAM-1), Integrin alpha-L/beta-2 (Homo sapiens) (UniProt P20701+P05362+P05107); assay: Inhibition of europium labeled human ICAM1 binding to human integrin alphaLbeta2 receptor at 162 uM by protein/protein binding assay; format: protein-complex assay
Outline: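 Membrane-bound human LFA-1 immobilized at 1 μg/mL overnight at 4 °C, then blocked with BSA. Compound added with 2 nM Eu-labeled human ICAM-1 D1D5-IgG in 5% DMSO and bound for 2 h at room temperature; plates washed and Eu fluorescence read by time-resolved fluorometry.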

[30] = test system: Mus musculus; assay: Antiinflammatory activity in Ascaris suum antigen-induced BALB/c AnNCrj mouse asthma model assessed as reduction of acetylcholine chloride-induced bronchial hyperesponsiveness at 12.5 mg/kg, bid administered 15 mins before and 8, 24 and 32 hrs after antigen challenge measured 48 hrs after antigen challenge; format: functional; set-up: scale not given: the % may be the effect or the level left
Outline: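 Sensitized/challenged BALB/c AnNCrj mice (Ascaris suum, as in the eosinophil model) dosed po in 0.5% MC/0.03% Tween 80 at 15 min before and 8, 24, 32 h after challenge. At 48 h, pentobarbital-anesthetized, tracheotomized, ventilated mice given ACh injection; lung resistance increase measured.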

[31] = Clearance in Sprague-Dawley rat at 1 mg/kg, iv; format: ADME, organism-based; set-up: dose 1 mg/kg, route intravenous; details: in vivo; outline: as §4
[32] = test system: Cavia porcellus; assay: Inhibition of acetylcholine chloride-induced bronchial hyperesponsiveness in ovalbumin challenged guinea pig asthma model administered orally 1 hr before and 2.5 hrs after antigen challenge; format: functional
Outline: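 Hartley guinea pigs (n = 8/group) sensitized with 1% OVA aerosol 10 min/day for 8 days, challenged a week later with 2% OVA aerosol 5 min; metyrapone iv and pyrilamine ip pretreatment. Oral doses 0.8, 2, 5 or 12.5 mg/kg at 1 h before and 2.5 h after challenge. At 22-27.5 h, stepwise ACh aerosol (0.0625-2 mg/mL); PC100ACh from sRaw.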

[33] = AUC in Sprague-Dawley rat at 1 mg/kg, iv; format: ADME, organism-based; set-up: dose 1 mg/kg, route intravenous; details: plasma; outline: as §4
[34] = Cmax in Beagle dog at 0.5 mg/kg, po; format: ADME, organism-based, Canis lupus familiaris; set-up: dose 0.5 mg/kg, route oral; details: in vivo; outline: as §1
[35] = Volume of distribution at steady state in cynomolgus monkey at 0.5 mg/kg, iv; format: ADME, organism-based, Macaca fascicularis; set-up: dose 0.5 mg/kg, route intravenous; details: in vivo, read-out: Vdss; outline: as §3
[36] = molecular target: T2, Integrin alpha-4/beta-7 (Homo sapiens) (UniProt P13612+P26010); assay: Inhibition of MAdCAM1 binding to integrin alpha4beta7 receptor in human RPMI8866 cells at 16 uM by cell/protein binding assay; format: cell-based
Outline: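 RPMI8866 human B cells (α4β7+, β1−) at 1.2 × 10⁶/well in HEPES buffer containing BSA, DTPA, Ca, Mg and Mn, mixed with compound (final 10 μg/mL to 1 ng/mL) and Eu-MAdCAM-1 (final 1 nM) for 1 h at room temperature. Free ligand removed by centrifugation and washing; time-resolved fluorescence measured.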

[37] = in vivo; details: rat, plasma
[38] = Half life in Sprague-Dawley rat at 10 mg/kg, iv; format: ADME, organism-based; set-up: dose 10 mg/kg, route intravenous; details: in vivo
[39] = Oral bioavailability in rat; details: in vivo
[40] = Volume of distribution at steady state in Sprague-Dawley rat at 10 mg/kg, iv; format: ADME, organism-based; set-up: dose 10 mg/kg, route intravenous; details: in vivo, read-out: Vdss
[41] = molecular target: T2, Integrin alpha-4/beta-7 (Homo sapiens); details: at 4 µg/mL
[42] = Protein binding in plasma
[43] = Clearance in Sprague-Dawley rat at 10 mg/kg, iv; format: ADME, organism-based; set-up: dose 10 mg/kg, route intravenous; details: in vivo

IC50 [1]: 93 nM | bioavailability [2]: 91% | AUC [3]: 6710 ng·h/mL | Vd [4]: 0.164 L/kg | Cmax [6]: 431 ng/mL | half-life [7]: 2 h | AUC [8]: 5140 ng·h/mL | inhibition [9]: 10% | half-life [10]: 1.5 h | Cmax [11]: 385 ng/mL | concentration at 0.25 h [12]: 6150 ng/mL | bioavailability [13]: > 100% | half-life [14]: 5.5 h | IC50 [15]: 5.4 nM | half-life [16]: 1 h | half-life [18]: 6.3 h | clearance [19]: 1.8 mL/min/kg | AUC [21]: 975 ng·h/mL | Vd [22]: 1.22 L/kg | AUC [23]: 3480 ng·h/mL | clearance [24]: 1.7 mL/min/kg | AUC [26]: 6090 ng·h/mL | half-life [27]: 2.1 h | bioavailability [28]: 68% | inhibition [29]: 9% | clearance [31]: 19.3 mL/min/kg | AUC [33]: 865 ng·h/mL | Cmax [34]: 1590 ng/mL | Vd [35]: 0.223 L/kg | inhibition [36]: 41%
SMILES: CO[C@H]1C[C@@H](CO[C@H]2CC[C@H](C(=O)O)CC2)N(C(=O)Cc2cc(Cl)c(NC(=O)c3cn(C)c4ccccc34)cc2Cl)C1
Activity [5]: Dose-dependent effect | inhibition (INH) [17]: 53% | Activity [20]: Non-toxic | Activity [25]: Non-toxic | Activity [30]: 83% | Activity [32]: Dose-dependent effect | ED50 ([32]; po, read-out: ID50 (the source's name)): 3 mg/kg

clearance [37]: 12.2 mL/min/kg | IC50 [1]: 45 nM | half-life [38]: 0.8 h | bioavailability [39]: 24% | concentration at 0.25 h [12]: 373 ng/mL | IC50 [15]: 2.8 nM | Vd [40]: 0.317 L/kg | inhibition [41]: 46% | fraction unbound [42]: 0.03 | clearance [43]: 12.2 mL/min/kg
SMILES: Cc1ccccc1Nc1nc2ccc(CC(=O)N3C[C@@H](F)C[C@H]3CO[C@H]3CC[C@H](C(=O)O)CC3)cc2o1
